# Key:
# Tumor Cell line [1] = assay: Evaluated in vitro for the log10 molecular concentration that caused 50 % inhibition of tumor growth of 60 human tumor cell lines; type: functional, cell-based
# Method in brief: (§1)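 Cells preincubated 24 h, then exposed to the agent at five 10-fold dilutions (0.01–100 μM for the platinum complexes) for 48 h. Cells fixed in situ and stained; solubilized stain read spectrophotometrically. Panel of leukemia, non-small-cell lung, ovarian and renal lines. Log GI50 or TGI taken per cell line in one experiment, then averaged across lines.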
# Tumor Cell line [2] = assay: Evaluated in vitro for the log10 molecular concentration that caused […] tumor growth of 60 human tumor cell lines.; type: functional, cell-based; method in brief: as §1
# Tumor Cell line [3] = assay: The compound was evaluated in vitro for the log10 molecular concentration that caused 50 % of 60 human tumor cell line kills; type: ADME, cell-based
# Method in brief: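 Human tumor cell lines (leukemia, non-small-cell lung, ovarian, renal) were preincubated 24 h. Platinum complexes were then added as five 10-fold dilutions, 0.01–100 μM, for 48 h, followed by in situ fixation and staining, with solubilized stain read spectrophotometrically. Log LC50 (50% cell kill) was averaged across cell lines within one experiment.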
Substance,GI50 (Tumor Cell line [1]) [µM],TGI (Tumor Cell line [2]) [µM],Log LC50 (Tumor Cell line [3])
[Bis(aminomethyl)ethylmethylsilane]tetrachloroplatinum(IV),6.17,39.8,–
[Bis(aminomethyl)pentamethylenesilane]dichloropaltinum(II) [listing 1 of 2 here],–,–,> -4.01
[Bis(aminomethyl)pentamethylenesilane]dichloropaltinum(II) [listing 2 of 2 here],11.7,67.6,–
[Bis(aminomethyl)pentamethylenesilane]tetrachloropaltinum(IV) [listing 1 of 2 here],–,–,> -4.01
[Bis(aminomethyl)pentamethylenesilane]tetrachloropaltinum(IV) [listing 2 of 2 here],4.17,50.1,–
[Bis(aminomethyl)tetramethylenesilane]dichloropaltinum(II) [listing 1 of 2 here],–,–,> -4
[Bis(aminomethyl)tetramethylenesilane]dichloropaltinum(II) [listing 2 of 2 here],25.7,89.1,–
[Bis(aminomethyl)tetramethylenesilane]tetrachloropaltinum(IV) [listing 1 of 2 here],–,–,> -4
[Bis(aminomethyl)tetramethylenesilane]tetrachloropaltinum(IV) [listing 2 of 2 here],4.47,49,–
cis-Bis[[(trimethylsilyl)methyl]amino]tetrachloroplatinum(IV) [listing 1 of 2 here],–,–,> -4.06
cis-Bis[[(trimethylsilyl)methyl]amino]tetrachloroplatinum(IV) [listing 2 of 2 here],5.89,22.9,–
